Consider 8 compounds from ChEMBL document CHEMBL1138579, “Synthesis of alkenyldiarylmethanes (ADAMs) containing benzo[d]isoxazole and oxazolidin-2-one rings, a new series of potent non-nucleoside HIV-1 reverse transcriptase inhibitors” (Eur J Med Chem, 2009).

A value given as a limit tells only on which side of the number the result lay.

The first data set addresses Human immunodeficiency virus type 1 reverse transcriptase (Human immunodeficiency virus 1, UniProt Q72547). Kind of data set: Inhibition of HIV1 recombinant reverse transcriptase assessed as incorporation of [32P]GTP into poly(rC).oligo(dG) (rCdG) homopolymer template primer. The method in brief: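 Purified recombinant HIV-1 RT, p66/51 heterodimer. Activity followed by [32P]GTP incorporation into poly(rC)·oligo(dG) homopolymer template-primer. IC50 taken as the mean of at least two separate experiments.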
`COC(=O)c1cc(/C(=C/CCN2CCOC2=O)c2cc(C)c3onc(OC)c3c2)cc(Cl)c1OC`: the concentration for half-maximal inhibition (IC50) (in general, the concentration that inhibits the measured activity by half) amounted to 5.88 µM.
Still for that read-out and setting: then `COC(=O)c1cc(/C(=C/CCN2CCOC2=O)c2cc(C)c3onc(OC)c3c2)cc(C)c1OC`, with 18.2 µM.
The same measure, in the same setting: for `COC(=O)CCC/C=C(/c1cc(C)c2onc(OC)c2c1)c1cc(C)c2oc(=O)n(C)c2c1` the value was 0.25 µM; for `COc1noc2c(C)cc(/C(=C\CCN3CCOC3=O)c3cc(C)c4oc(=O)n(C)c4c3)cc12`, 3.6 µM; for `COC(=O)c1cc(/C(=C\CCN2CCOC2=O)c2cc(C)c3onc(OC)c3c2)cc(C)c1OC`, 0.63 µM.
Same read-out and setting: then `COc1noc2c(C)cc(/C(=C\CCN3CCOC3=O)c3cccc(C#N)c3)cc12`, with 39.2 µM; and `COc1noc2c(C)cc(C(=CCCN3CCOC3=O)c3cc(C)c4onc(OC)c4c3)cc12`, with 0.93 µM.

Test system in a further data set: not listed separately
Kind of data set: Cytotoxicity against human MT4 cells by MTT assay. Type of data set: cell-based.
With `Cc1ccnc2c1NC(=O)c1cccnc1N2C1CC1` [NEVIRAPINE], the 50% cytotoxic concentration (CC50) (in general, the concentration that lowers cell viability or growth by half) is over 200 µM.
